# From ChEMBL document CHEMBL5303300, “EUbOPEN Chemogenomics Library - Multiplex” (2023)
# Several values for one entry are separate records, joined by “and”; a condition that tells them apart may be missing. Equal values may be shown once.
# Key:
# Assay type in all cases: toxicity, cell-based
# [1] = system: Fibroblast; assay: Multiplex assay against human fibroblast; settings: number of replicates 2
# Procedure, shortened: (§1)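 Imaging took place on a CQ1 microscope at 37°C and 5% CO2 once compound had been added to live cells stained at seeding with Hoechst33342, BioTracker Green Microtubule Cytoskeleton Dye, MitoTracker Red and Annexin V Alexa Fluor 680. CellPathfinder machine-learning gating classed cells as Hoechst high-intensity objects or normal cells, classed normal cells as having healthy, pyknosed or fragmented nuclei, and classed pyknosed cells as mitotic or apoptotic. Tubulin, mitochondrial-mass and membrane-permeability phenotypes are per cents of the healthy-nucleus cells.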
# [2] = system: HEK-293T; assay: Multiplex assay against HEK293T; settings: human, number of replicates 2; procedure, shortened: as §1
# [3] = system: U2OS; assay: Multiplex assay against U2OS; settings: human, number of replicates 2; procedure, shortened: as §1
# [4] = 12 h, 1 µM, compound concentration 1 uM
# [5] = 12 h, 10 µM, compound concentration 10 uM
# [6] = 24 h, 1 µM, compound concentration 1 uM
# [7] = 24 h, 10 µM, compound concentration 10 uM
# [8] = 48 h, 1 µM, compound concentration 1 uM
# [9] = 48 h, 10 µM, compound concentration 10 uM
smiles,measurement,setting,value
Fc1cccc(-n2cnc3c(NCc4nc5ccc(F)c(F)c5[nH]4)nc(N4CCOCC4)nc32)c1,Population Apoptotic (%),[1]; [4],46% and 50%
same,Population Fragmented Nuclei (%),[1]; [4],8% and 5%
same,Population Healthy Nuclei (%),[1]; [4],78% and 65%
same,Population Hoechst High Intensity Objects (%),[1]; [4],0%
same,Population Membrane Permeable-Phenotype (%),[1]; [4],5% and 4%
same,Population Mitochondria Different-Phenotype (%),[1]; [4],0%
same,Population Mitotic Cells (%),[1]; [4],53% and 49%
same,Population Normal (%),[1]; [4],99% and 100%
same,Population Pyknosed Nuclei (%),[1]; [4],12% and 28%
same,Population Tubulin-Different-Phenotype (%),[1]; [4],21% and 15%
same,Total Cell Count,[1]; [4],211 and 198
same,Population Apoptotic (%),[1]; [5],55% and 40%
same,Population Fragmented Nuclei (%),[1]; [5],6% and 10%
same,Population Healthy Nuclei (%),[1]; [5],63% and 68%
same,Population Hoechst High Intensity Objects (%),[1]; [5],0%
same,Population Membrane Permeable-Phenotype (%),[1]; [5],6% and 8%
same,Population Mitochondria Different-Phenotype (%),[1]; [5],21% and 11%
same,Population Mitotic Cells (%),[1]; [5],44% and 60%
same,Population Normal (%),[1]; [5],99% and 100%
same,Population Pyknosed Nuclei (%),[1]; [5],29% and 21%
same,Population Tubulin-Different-Phenotype (%),[1]; [5],72% and 75%
same,Total Cell Count,[1]; [5],152 and 213
same,Population Apoptotic (%),[1]; [6],85% and 72%
same,Population Fragmented Nuclei (%),[1]; [6],12% and 10%
same,Population Healthy Nuclei (%),[1]; [6],44% and 66%
same,Population Hoechst High Intensity Objects (%),[1]; [6],0%
same,Population Membrane Permeable-Phenotype (%),[1]; [6],13% and 5%
same,Population Mitochondria Different-Phenotype (%),[1]; [6],0%
same,Population Mitotic Cells (%),[1]; [6],14% and 27%
same,Population Normal (%),[1]; [6],100% and 99%
same,Population Pyknosed Nuclei (%),[1]; [6],42% and 22%
same,Population Tubulin-Different-Phenotype (%),[1]; [6],25% and 36%
same,Total Cell Count,[1]; [6],197 and 196
same,Population Apoptotic (%),[1]; [7],44% and 42%
same,Population Hoechst High Intensity Objects (%),[1]; [7],0%
same,Population Mitochondria Different-Phenotype (%),[1]; [7],57% and 31%
same,Population Mitotic Cells (%),[1]; [7],55% and 57%
same,Population Normal (%),[1]; [7],100% and 99%
same,Population Pyknosed Nuclei (%),[1]; [7],27% and 17%
same,Population Tubulin-Different-Phenotype (%),[1]; [7],100% and 74%
same,Population Apoptotic (%),[1]; [8],85% and 90%
same,Population Fragmented Nuclei (%),[1]; [8],12% and 10%
same,Population Healthy Nuclei (%),[1]; [8],21% and 20%
same,Population Hoechst High Intensity Objects (%),[1]; [8],2% and 0%
same,Population Membrane Permeable-Phenotype (%),[1]; [8],13% and 17%
same,Population Mitochondria Different-Phenotype (%),[1]; [8],2%
same,Population Mitotic Cells (%),[1]; [8],14% and 9%
same,Population Normal (%),[1]; [8],97% and 99%
same,Population Pyknosed Nuclei (%),[1]; [8],66% and 68%
same,Population Tubulin-Different-Phenotype (%),[1]; [8],47% and 28%
same,Total Cell Count,[1]; [8],172 and 174
same,Population Apoptotic (%),[1]; [9],77% and 73%
same,Population Fragmented Nuclei (%),[1]; [9],11% and 14%
same,Population Healthy Nuclei (%),[1]; [9],60% and 65%
same,Population Hoechst High Intensity Objects (%),[1]; [9],0%
same,Population Membrane Permeable-Phenotype (%),[1]; [9],1% and 2%
same,Population Mitochondria Different-Phenotype (%),[1]; [9],27% and 23%
same,Population Mitotic Cells (%),[1]; [9],22% and 26%
same,Population Normal (%),[1]; [9],100%
same,Population Pyknosed Nuclei (%),[1]; [9],28% and 19%
same,Population Tubulin-Different-Phenotype (%),[1]; [9],72% and 75%
same,Total Cell Count,[1]; [9],140 and 207
same,Population Apoptotic (%),[2]; [4],54% and 71%
same,Population Fragmented Nuclei (%),[2]; [4],7% and 5%
same,Population Healthy Nuclei (%),[2]; [4],81% and 64%
same,Population Hoechst High Intensity Objects (%),[2]; [4],12% and 18%
same,Population Membrane Permeable-Phenotype (%),[2]; [4],2%
same,Population Mitochondria Different-Phenotype (%),[2]; [4],61% and 54%
same,Population Mitotic Cells (%),[2]; [4],45% and 28%
same,Population Normal (%),[2]; [4],87% and 81%
same,Population Pyknosed Nuclei (%),[2]; [4],10% and 29%
same,Population Tubulin-Different-Phenotype (%),[2]; [4],86% and 80%
same,Total Cell Count,[2]; [4],334 and 362
same,Population Apoptotic (%),[2]; [5],69% and 80%
same,Population Fragmented Nuclei (%),[2]; [5],1% and 4%
same,Population Healthy Nuclei (%),[2]; [5],80% and 73%
same,Population Hoechst High Intensity Objects (%),[2]; [5],6% and 11%
same,Population Membrane Permeable-Phenotype (%),[2]; [5],2% and 3%
same,Population Mitochondria Different-Phenotype (%),[2]; [5],81% and 68%
same,Population Mitotic Cells (%),[2]; [5],30% and 20%
same,Population Normal (%),[2]; [5],93% and 88%
same,Population Pyknosed Nuclei (%),[2]; [5],18% and 22%
same,Population Tubulin-Different-Phenotype (%),[2]; [5],94%
same,Total Cell Count,[2]; [5],319 and 328
same,Population Apoptotic (%),[2]; [6],65% and 77%
same,Population Fragmented Nuclei (%),[2]; [6],3% and 7%
same,Population Healthy Nuclei (%),[2]; [6],83% and 57%
same,Population Hoechst High Intensity Objects (%),[2]; [6],22% and 24%
same,Population Membrane Permeable-Phenotype (%),[2]; [6],0% and 1%
same,Population Mitochondria Different-Phenotype (%),[2]; [6],75% and 72%
same,Population Mitotic Cells (%),[2]; [6],34% and 22%
same,Population Normal (%),[2]; [6],77% and 75%
same,Population Pyknosed Nuclei (%),[2]; [6],12% and 35%
same,Population Tubulin-Different-Phenotype (%),[2]; [6],88% and 80%
same,Total Cell Count,[2]; [6],263 and 293
same,Population Apoptotic (%),[2]; [7],82% and 62%
same,Population Fragmented Nuclei (%),[2]; [7],3% and 2%
same,Population Healthy Nuclei (%),[2]; [7],85% and 88%
same,Population Hoechst High Intensity Objects (%),[2]; [7],13% and 15%
same,Population Membrane Permeable-Phenotype (%),[2]; [7],1% and 2%
same,Population Mitochondria Different-Phenotype (%),[2]; [7],83% and 82%
same,Population Mitotic Cells (%),[2]; [7],17% and 37%
same,Population Normal (%),[2]; [7],86% and 84%
same,Population Pyknosed Nuclei (%),[2]; [7],10% and 8%
same,Population Tubulin-Different-Phenotype (%),[2]; [7],93% and 94%
same,Total Cell Count,[2]; [7],366 and 334
same,Population Apoptotic (%),[2]; [8],69% and 80%
same,Population Fragmented Nuclei (%),[2]; [8],5% and 7%
same,Population Healthy Nuclei (%),[2]; [8],82% and 60%
same,Population Hoechst High Intensity Objects (%),[2]; [8],23% and 24%
same,Population Membrane Permeable-Phenotype (%),[2]; [8],1% and 3%
same,Population Mitochondria Different-Phenotype (%),[2]; [8],84% and 70%
same,Population Mitotic Cells (%),[2]; [8],30% and 19%
same,Population Normal (%),[2]; [8],76% and 75%
same,Population Pyknosed Nuclei (%),[2]; [8],11% and 32%
same,Population Tubulin-Different-Phenotype (%),[2]; [8],88% and 73%
same,Total Cell Count,[2]; [8],251 and 297
same,Population Apoptotic (%),[2]; [9],89% and 85%
same,Population Fragmented Nuclei (%),[2]; [9],4% and 5%
same,Population Healthy Nuclei (%),[2]; [9],85% and 83%
same,Population Hoechst High Intensity Objects (%),[2]; [9],13% and 16%
same,Population Membrane Permeable-Phenotype (%),[2]; [9],1% and 0%
same,Population Mitochondria Different-Phenotype (%),[2]; [9],92%
same,Population Mitotic Cells (%),[2]; [9],10% and 14%
same,Population Normal (%),[2]; [9],86% and 83%
same,Population Pyknosed Nuclei (%),[2]; [9],10%
same,Population Tubulin-Different-Phenotype (%),[2]; [9],96% and 94%
same,Total Cell Count,[2]; [9],333 and 303
same,Population Fragmented Nuclei (%),[3]; [4],13%
same,Population Healthy Nuclei (%),[3]; [4],59% and 53%
same,Population Hoechst High Intensity Objects (%),[3]; [4],0%
same,Population Membrane Permeable-Phenotype (%),[3]; [4],2% and 5%
same,Population Mitochondria Different-Phenotype (%),[3]; [4],5% and 0%
same,Population Normal (%),[3]; [4],99% and 100%
same,Population Pyknosed Nuclei (%),[3]; [4],27% and 32%
same,Population Tubulin-Different-Phenotype (%),[3]; [4],68% and 31%
same,Population Apoptotic (%),[3]; [5],86% and 90%
same,Population Hoechst High Intensity Objects (%),[3]; [5],0%
same,Population Membrane Permeable-Phenotype (%),[3]; [5],33% and 45%
same,Population Mitochondria Different-Phenotype (%),[3]; [5],33% and 52%
same,Population Mitotic Cells (%),[3]; [5],13% and 9%
same,Population Normal (%),[3]; [5],100% and 99%
same,Population Pyknosed Nuclei (%),[3]; [5],41% and 57%
same,Population Tubulin-Different-Phenotype (%),[3]; [5],100% and 78%
same,Population Apoptotic (%),[3]; [6],63% and 97%
same,Population Fragmented Nuclei (%),[3]; [6],8% and 19%
same,Population Healthy Nuclei (%),[3]; [6],14% and 15%
same,Population Hoechst High Intensity Objects (%),[3]; [6],5% and 3%
same,Population Membrane Permeable-Phenotype (%),[3]; [6],12% and 28%
same,Population Mitochondria Different-Phenotype (%),[3]; [6],12% and 23%
same,Population Normal (%),[3]; [6],95% and 96%
same,Population Pyknosed Nuclei (%),[3]; [6],77% and 64%
same,Population Tubulin-Different-Phenotype (%),[3]; [6],37% and 73%
same,Population Apoptotic (%),[3]; [7],90% and 94%
same,Population Hoechst High Intensity Objects (%),[3]; [7],0% and 1%
same,Population Mitochondria Different-Phenotype (%),[3]; [7],100% and 69%
same,Population Mitotic Cells (%),[3]; [7],9% and 5%
same,Population Normal (%),[3]; [7],100% and 98%
same,Population Pyknosed Nuclei (%),[3]; [7],55% and 76%
same,Population Tubulin-Different-Phenotype (%),[3]; [7],100% and 65%
same,Population Apoptotic (%),[3]; [8],87% and 100%
same,Population Fragmented Nuclei (%),[3]; [8],8% and 21%
same,Population Healthy Nuclei (%),[3]; [8],2% and 8%
same,Population Hoechst High Intensity Objects (%),[3]; [8],6%
same,Population Membrane Permeable-Phenotype (%),[3]; [8],100% and 42%
same,Population Mitotic Cells (%),[3]; [8],12% and 0%
same,Population Normal (%),[3]; [8],93%
same,Population Pyknosed Nuclei (%),[3]; [8],89% and 70%
same,Population Tubulin-Different-Phenotype (%),[3]; [8],100% and 94%
same,Population Apoptotic (%),[3]; [9],100% and 99%
same,Population Healthy Nuclei (%),[3]; [9],4% and 10%
same,Population Hoechst High Intensity Objects (%),[3]; [9],0%
same,Population Membrane Permeable-Phenotype (%),[3]; [9],100% and 60%
same,Population Mitochondria Different-Phenotype (%),[3]; [9],50% and 93%
same,Population Mitotic Cells (%),[3]; [9],0%
same,Population Normal (%),[3]; [9],100%
same,Population Pyknosed Nuclei (%),[3]; [9],46% and 81%
same,Population Tubulin-Different-Phenotype (%),[3]; [9],100% and 73%
